Source: ChEMBL document CHEMBL5058577, “EUbOPEN Chemogenomics Library 2 (Multiplex)” (2022)

System: Fibroblast
Experiment: Multiplex assay against human fibroblast
Assay type: toxicity, cell-based
Outline: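 Phenotypes for tubulin, mitochondrial mass and membrane permeability are expressed as per cents of healthy-nucleus cells. Cells were stained live at seeding with Hoechst33342, BioTracker Green Microtubule Cytoskeleton Dye, MitoTracker Red and Annexin V Alexa Fluor 680, then imaged after compound addition on a CQ1 microscope at 37°C and 5% CO2. Machine-learning gating in CellPathfinder separated Hoechst high-intensity objects from normal cells, divided normal cells by nuclear state (healthy, pyknosed, fragmented) and divided pyknosed cells into mitotic or apoptotic.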

[1] = 12 h, 1 µM, compound concentration 1 uM, replicate 1
[2] = 12 h, 1 µM, compound concentration 1 uM, replicate 2
[3] = 12 h, 10 µM, compound concentration 10 uM, replicate 1
[4] = 12 h, 10 µM, compound concentration 10 uM, replicate 2
[5] = 24 h, 1 µM, compound concentration 1 uM, replicate 1
[6] = 24 h, 1 µM, compound concentration 1 uM, replicate 2
[7] = 24 h, 10 µM, compound concentration 10 uM, replicate 1
[8] = 24 h, 10 µM, compound concentration 10 uM, replicate 2
[9] = 48 h, 1 µM, compound concentration 1 uM, replicate 1
[10] = 48 h, 1 µM, compound concentration 1 uM, replicate 2
[11] = 48 h, 10 µM, compound concentration 10 uM, replicate 1
[12] = 48 h, 10 µM, compound concentration 10 uM, replicate 2

## COc1c(Nc2ccc(S(C)(=O)=O)nc2C)ncnc1OC1CCN(C(=O)OC(C)C)CC1 [ADP-597]
[1]
  Population Apoptotic (%): 57%
  Population Fragmented Nuclei (%): 14%
  Population Healthy Nuclei (%): 71%
  Population Hoechst High Intensity Objects (%): 3%
  Population Membrane Permeable-Phenotype (%): 0%
  Population Mitochondria Different-Phenotype (%): 10%
  Population Mitotic Cells (%): 42%
  Population Normal (%): 96%
  Population Pyknosed Nuclei (%): 14%
  Population Tubulin-Different-Phenotype (%): 34%
  Total Cell Count: 133
[2]
  Population Apoptotic (%): 42%
  Population Fragmented Nuclei (%): 27%
  Population Healthy Nuclei (%): 40%
  Population Hoechst High Intensity Objects (%): 4%
  Population Membrane Permeable-Phenotype (%): 2%
  Population Mitochondria Different-Phenotype (%): 7%
  Population Mitotic Cells (%): 57%
  Population Normal (%): 95%
  Population Pyknosed Nuclei (%): 33%
  Population Tubulin-Different-Phenotype (%): 27%
  Total Cell Count: 105
[3]
  Population Apoptotic (%): 44%
  Population Fragmented Nuclei (%): 21%
  Population Healthy Nuclei (%): 58%
  Population Hoechst High Intensity Objects (%): 2%
  Population Membrane Permeable-Phenotype (%): 0%
  Population Mitochondria Different-Phenotype (%): 15%
  Population Mitotic Cells (%): 56%
  Population Normal (%): 97%
  Population Pyknosed Nuclei (%): 20%
  Population Tubulin-Different-Phenotype (%): 54%
  Total Cell Count: 127
[4]
  Population Apoptotic (%): 39%
  Population Fragmented Nuclei (%): 43%
  Population Healthy Nuclei (%): 27%
  Population Membrane Permeable-Phenotype (%): 11%
  Population Mitochondria Different-Phenotype (%): 14%
  Population Mitotic Cells (%): 60%
  Population Normal (%): 98%
  Population Pyknosed Nuclei (%): 28%
  Population Tubulin-Different-Phenotype (%): 77%
  Total Cell Count: 100
[5]
  Population Apoptotic (%): 47%
  Population Fragmented Nuclei (%): 17%
  Population Healthy Nuclei (%): 67%
  Population Hoechst High Intensity Objects (%): 4%
  Population Membrane Permeable-Phenotype (%): 0%
  Population Mitochondria Different-Phenotype (%): 1%
  Population Mitotic Cells (%): 52%
  Population Normal (%): 95%
  Population Pyknosed Nuclei (%): 15%
  Population Tubulin-Different-Phenotype (%): 27%
  Total Cell Count: 146
[6]
  Population Apoptotic (%): 37%
  Population Fragmented Nuclei (%): 25%
  Population Healthy Nuclei (%): 50%
  Population Hoechst High Intensity Objects (%): 10%
  Population Membrane Permeable-Phenotype (%): 10%
  Population Mitochondria Different-Phenotype (%): 2%
  Population Mitotic Cells (%): 62%
  Population Normal (%): 89%
  Population Pyknosed Nuclei (%): 24%
  Population Tubulin-Different-Phenotype (%): 48%
  Total Cell Count: 109
[7]
  Population Apoptotic (%): 52%
  Population Fragmented Nuclei (%): 20%
  Population Healthy Nuclei (%): 60%
  Population Hoechst High Intensity Objects (%): 5%
  Population Membrane Permeable-Phenotype (%): 0%
  Population Mitochondria Different-Phenotype (%): 5%
  Population Mitotic Cells (%): 47%
  Population Normal (%): 94%
  Population Pyknosed Nuclei (%): 18%
  Population Tubulin-Different-Phenotype (%): 41%
  Total Cell Count: 131
[8]
  Population Apoptotic (%): 27%
  Population Fragmented Nuclei (%): 49%
  Population Healthy Nuclei (%): 31%
  Population Hoechst High Intensity Objects (%): 6%
  Population Membrane Permeable-Phenotype (%): 10%
  Population Mitochondria Different-Phenotype (%): 3%
  Population Mitotic Cells (%): 72%
  Population Normal (%): 93%
  Population Pyknosed Nuclei (%): 19%
  Population Tubulin-Different-Phenotype (%): 75%
  Total Cell Count: 99
[9]
  Population Apoptotic (%): 64%
  Population Fragmented Nuclei (%): 25%
  Population Healthy Nuclei (%): 63%
  Population Hoechst High Intensity Objects (%): 2%
  Population Membrane Permeable-Phenotype (%): 0%
  Population Mitochondria Different-Phenotype (%): 4%
  Population Mitotic Cells (%): 35%
  Population Normal (%): 97%
  Population Pyknosed Nuclei (%): 11%
  Population Tubulin-Different-Phenotype (%): 30%
  Total Cell Count: 152
[10]
  Population Apoptotic (%): 42%
  Population Fragmented Nuclei (%): 28%
  Population Healthy Nuclei (%): 51%
  Population Hoechst High Intensity Objects (%): 9%
  Population Membrane Permeable-Phenotype (%): 2%
  Population Mitochondria Different-Phenotype (%): 0%
  Population Mitotic Cells (%): 57%
  Population Normal (%): 90%
  Population Pyknosed Nuclei (%): 20%
  Population Tubulin-Different-Phenotype (%): 59%
  Total Cell Count: 102
[11]
  Population Apoptotic (%): 73%
  Population Fragmented Nuclei (%): 29%
  Population Healthy Nuclei (%): 58%
  Population Hoechst High Intensity Objects (%): 8%
  Population Membrane Permeable-Phenotype (%): 0%
  Population Mitochondria Different-Phenotype (%): 20%
  Population Mitotic Cells (%): 26%
  Population Normal (%): 91%
  Population Pyknosed Nuclei (%): 12%
  Population Tubulin-Different-Phenotype (%): 57%
  Total Cell Count: 131
[12]
  Population Apoptotic (%): 75%
  Population Fragmented Nuclei (%): 56%
  Population Healthy Nuclei (%): 36%
  Population Hoechst High Intensity Objects (%): 2%
  Population Membrane Permeable-Phenotype (%): 2%
  Population Mitochondria Different-Phenotype (%): 18%
  Population Mitotic Cells (%): 25%
  Population Normal (%): 97%
  Population Pyknosed Nuclei (%): 7%
  Population Tubulin-Different-Phenotype (%): 84%
  Total Cell Count: 108
